According to ChEMBL document CHEMBL4014329, “Selective Inhibition of Escherichia coli RNA and DNA Topoisomerase I by Hoechst 33258 Derived Mono- and Bisbenzimidazoles” (J Med Chem, 2017):
In brackets after ≈: the same amount, converted by molar mass. Activity calls are given as the source filed them. The rule behind the calls is not given here.

How the values were obtained:
Enterococcus faecium = assay: Antibacterial activity against Enterococcus faecium BM4105RF after 24 hrs by microbroth dilution method; format: functional
In short: (§1)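 Mueller-Hinton broth cultures grown at 37 °C with shaking to log phase, pelleted, resuspended in 0.85% saline to OD625 0.1. Broth microdilution per CLSI guidelines, final inoculum 5 × 10^5 CFU/mL, in triplicate, 24 h at 37 °C. Growth read as OD625. MIC is the lowest concentration giving complete growth inhibition versus untreated controls.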

[1] = tested on: Staphylococcus epidermidis; assay: Antibacterial activity against Staphylococcus epidermidis ATCC 12384 after 24 hrs by microbroth dilution method; format: functional; settings: ATCC 12384, 24 h
In short: (§2)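 Microbroth dilution per CLSI guidelines. Organisms grown in Mueller−Hinton broth at 37 °C with shaking to log phase, pelleted, resuspended in 0.85% saline to OD625 0.1. Final inoculum 5 × 10^5 CFU/mL; triplicate; 24 h at 37 °C. OD625 read; MIC = lowest concentration completely inhibiting growth versus untreated controls.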

Staphylococcus aureus [2] = assay: Antibacterial activity against methicillin-resistant Staphylococcus aureus A960649 after 24 hrs by microbroth dilution method; format: functional; settings: A960649, 24 h; in short: as §1
Escherichia coli [3] = assay: Inhibition of Escherichia coli DNA gyrase using relaxed plasmid pBAD-GFPuv as substrate after 30 mins by agarose gel electrophoresis
Escherichia coli [4] = assay: Inhibition of Escherichia coli RNA topoisomerase 1 using circular RNA as substrate up to 50 uM after 1.5 hrs by SDS-PAGE analysis
In short: (§3)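 10 nM E. coli topoisomerase I premixed with reaction buffer and inhibitor diluted in DMSO, then circular RNA substrate added; 1.5 h incubation. Stopped with proteinase K/SDS/EDTA buffer. Trefoil RNA knot product separated from circular substrate on 15% TBE−urea gels and detected by phosphorimaging. DMSO-only control included.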

Shigella flexneri = assay: Antibacterial activity against Shigella flexneri 2457NR517 after 24 hrs by microbroth dilution method; format: functional; settings: 2457NR517, 24 h; in short: as §1
Escherichia coli [5] = assay: Antibacterial activity against Escherichia coli ATCC 25922 after 24 hrs by microbroth dilution method; format: functional; settings: ATCC 25922, 24 h; in short: as §2
Acinetobacter baumannii = assay: Antibacterial activity against Acinetobacter baumannii ATCC 19606 after 24 hrs by microbroth dilution method; format: functional; settings: ATCC 19606 = CIP 70.34 = JCM 6841, 24 h; in short: as §2
Pseudomonas aeruginosa = assay: Antibacterial activity against Pseudomonas aeruginosa ATCC 27853 after 24 hrs by microbroth dilution method; format: functional; settings: ATCC 27853, 24 h; in short: as §2
Klebsiella pneumoniae = assay: Antibacterial activity against Klebsiella pneumoniae NR15410 after 24 hrs by microbroth dilution method; format: functional; settings: NR15410, 24 h; in short: as §2
Enterobacter cloacae = assay: Antibacterial activity against Enterobacter cloacae ATCC 13047 after 24 hrs by microbroth dilution method; format: functional; settings: ATCC 13047, 24 h; in short: as §2
Citrobacter freundii = assay: Antibacterial activity against Citrobacter freundii 4747CFAA after 24 hrs by microbroth dilution method; format: functional; in short: as §2
DU-145 = assay: Cytotoxicity against human DU145 cells after 48 hrs by SRB assay; format: cell-based; settings: for Activity: human, du-145, 48 h; for IC50: Homo sapiens, DU-145, 48 h
In short: (§4)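 Cells cultured per ATCC protocols, seeded and grown 24 h (37 °C, 5% CO2), then treated in triplicate at final 20, 10, 5, 2.5, 1.25, 0.625 and 0.0625 μM for 48 h. Fixed with cold TCA (16% final, 4 °C, 1 h), stained with SRB in 1% acetic acid, dye solubilized in 10 mM Tris base, A560 read. IC50 derived; study in duplicate.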

Staphylococcus aureus [6] = assay: Antibacterial activity against methicillin-resistant Staphylococcus aureus 33591 after 24 hrs by microbroth dilution method; format: functional; settings: Staphylococcus aureus, 33591, 24 h; in short: as §1
Enterococcus faecalis = assay: Antibacterial activity against Enterococcus faecalis ATCC 29212 after 24 hrs by microbroth dilution method; format: functional; settings: ATCC 29212, 24 h; in short: as §2
Staphylococcus aureus [7] = assay: Antibacterial activity against Staphylococcus aureus ATCC 33591 after 24 hrs by microbroth dilution method; format: functional; settings: ATCC 33591, 24 h; in short: as §2
Staphylococcus aureus [8] = assay: Antibacterial activity against Staphylococcus aureus ATCC 29213 after 24 hrs by microbroth dilution method; format: functional; settings: ATCC 29213, 24 h; in short: as §2
[9] = Inhibition of Escherichia coli DNA topoisomerase 1 using plasmid pBAD-GFPuv as substrate after 15 mins by agarose gel electrophoresis
In short: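 E. coli topoisomerase I at 6 nM relaxing 150 ng supercoiled pBAD-GFPuv. 15 min at 37 °C, phenol-stopped, 1% agarose gel, ethidium stain. IC50 is the concentration leaving 50% DNA supercoiled; three independent determinations.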

DNA topoisomerase 1 = molecular target: T1, DNA topoisomerase 1 (Homo sapiens, UniProt P11387); assay: Inhibition of human DNA topoisomerase 1 using plasmid pBAD-GFPuv as substrate after 30 mins by agarose gel electrophoresis
T1 sequence (P11387 whole entry): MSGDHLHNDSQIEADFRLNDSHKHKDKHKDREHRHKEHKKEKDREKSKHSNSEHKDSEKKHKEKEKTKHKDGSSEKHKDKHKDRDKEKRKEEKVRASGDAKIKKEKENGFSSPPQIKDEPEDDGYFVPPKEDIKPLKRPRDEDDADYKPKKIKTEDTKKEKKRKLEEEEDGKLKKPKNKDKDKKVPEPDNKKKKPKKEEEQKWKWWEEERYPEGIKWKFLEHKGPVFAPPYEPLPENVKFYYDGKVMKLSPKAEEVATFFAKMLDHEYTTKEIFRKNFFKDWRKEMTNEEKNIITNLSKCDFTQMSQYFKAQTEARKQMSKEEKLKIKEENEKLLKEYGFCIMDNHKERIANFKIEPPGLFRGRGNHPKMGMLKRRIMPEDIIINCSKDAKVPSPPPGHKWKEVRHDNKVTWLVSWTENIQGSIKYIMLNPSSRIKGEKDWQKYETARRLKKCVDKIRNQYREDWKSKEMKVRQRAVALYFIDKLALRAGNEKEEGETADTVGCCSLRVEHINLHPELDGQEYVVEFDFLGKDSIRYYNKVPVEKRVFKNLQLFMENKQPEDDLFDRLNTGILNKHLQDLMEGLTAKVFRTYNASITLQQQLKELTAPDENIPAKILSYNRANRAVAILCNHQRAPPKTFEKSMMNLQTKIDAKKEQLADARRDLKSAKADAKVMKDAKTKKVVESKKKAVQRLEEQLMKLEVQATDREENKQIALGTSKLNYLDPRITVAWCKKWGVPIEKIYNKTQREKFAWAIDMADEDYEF

Escherichia coli [10] = assay: Inhibition of Escherichia coli RNA topoisomerase-1 using circular RNA as substrate 10 uM after 1.5 hrs by SDS-PAGE analysis; in short: as §3
[11] = Binding affinity to dA60.dT60 B-DNA duplex (unknown origin) assessed as change in melting temperature at 10 uM by UV-vis spectrophotometric analysis
In short: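 UV melting of dA60·dT60 at 1 μM/duplex with compound at 10 μM. Buffer 10 mM sodium cacodylate, 0.1 mM EDTA, 100 mM NaCl, pH 7.0; duplex pre-annealed from 95 °C. Compound stocks in DMSO diluted into buffer. Heating at 0.2 °C/min, monitored at 260 nm, points every 1.0 °C; Tm taken from derivatives.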

Escherichia coli [12] = assay: Antibacterial activity against Escherichia coli K-12 after 24 hrs by microbroth dilution method; format: functional; settings: K-12, 24 h; in short: as §2
[13] = Cytotoxicity against human PCS-201-010 cells after 48 hrs by SRB assay; format: cell-based; settings: PCS-201-010, 48 h; in short: as §4
[14] = Binding affinity to dA60.dT60 B-DNA duplex (unknown origin) assessed as induction of biphasic transition at <5 uM by UV-vis spectrophotometric analysis

Structure (SMILES) | MIC (Enterococcus faecium) [µg/mL] | MIC [1] [µg/mL] | MIC (Staphylococcus aureus [2]) [µg/mL] | inhibition (Escherichia coli [3]) | inhibition (Escherichia coli [4]) | MIC (Shigella flexneri) [µg/mL] | MIC (Escherichia coli [5]) [µg/mL] | MIC (Acinetobacter baumannii) [µg/mL] | MIC (Pseudomonas aeruginosa) [µg/mL] | MIC (Klebsiella pneumoniae) [µg/mL] | MIC (Enterobacter cloacae) [µg/mL] | MIC (Citrobacter freundii) [µg/mL] | Activity (DU-145) | MIC (Staphylococcus aureus [6]) [µg/mL] | MIC (Enterococcus faecalis) [µg/mL] | MIC (Staphylococcus aureus [7]) [µg/mL] | MIC (Staphylococcus aureus [8]) [µg/mL] | IC50 [9] [µM] | IC50 (DNA topoisomerase 1) [µM] | inhibition (Escherichia coli [10]) | further results
C#CCOc1ccc(-c2nc3ccc(-c4nc5ccc(N6CCN(C)CC6)cc5[nH]4)cc3[nH]2)cc1 | 1 to 2 (≈ 2.16 to 4.32 µM) | 1 to 2 (≈ 2.16 to 4.32 µM) | 1 to 2 (≈ 2.16 to 4.32 µM) | inactive | inactive | 1 to 2 (≈ 2.16 to 4.32 µM) | 8 (≈ 17.3 µM) | > 32 | 16 (≈ 34.6 µM) | > 32 | 32 (≈ 69.2 µM) | 4 (≈ 8.65 µM) | Toxic | – | – | – | – | – | – | – | –
C#CCCCCOc1ccc(-c2nc3ccc(-c4nc5ccc(N6CCN(C)CC6)cc5[nH]4)cc3[nH]2)cc1 | 1 to 2 (≈ 1.98 to 3.96 µM) | 1 to 2 (≈ 1.98 to 3.96 µM) | 4 (≈ 7.93 µM) | inactive | inactive | 8 (≈ 15.9 µM) | 8 to 16 (≈ 15.9 to 31.7 µM) | 16 (≈ 31.7 µM) | 16 (≈ 31.7 µM) | > 32 | > 32 | > 32 | Toxic | 4 (≈ 7.93 µM) | – | – | – | – | – | – | –
C#CCOCCCCCCCCCCCCOc1ccc(-c2nc3ccc(-c4nc5ccc(N6CCN(C)CC6)cc5[nH]4)cc3[nH]2)cc1 | ≥ 32 | > 32 | > 32 | inactive | – | > 32 | 16 (≈ 24.7 µM) | > 32 | 16 (≈ 24.7 µM) | > 32 | > 32 | > 32 | – | > 32 | 16 to 32 (≈ 24.7 to 49.5 µM) | 16 to 32 (≈ 24.7 to 49.5 µM) | 16 to 32 (≈ 24.7 to 49.5 µM) | 4 | > 50 | Active | ΔTm [11]: 1.2 °C; MIC (Escherichia coli [12]): 16 µg/mL (≈ 24.7 µM); IC50 (DU-145): > 10 µM; IC50 [13]: > 10 µM; Activity [14]: Active
C#CCOCCCCCCCCOc1ccc(-c2nc3ccc(-c4nc5ccc(N6CCN(C)CC6)cc5[nH]4)cc3[nH]2)cc1 | > 32 | > 32 | > 32 | – | – | > 38 | 16 to 32 (≈ 27.1 to 54.2 µM) | > 32 | 16 to 32 (≈ 27.1 to 54.2 µM) | > 32 | > 32 | > 32 | Toxic | > 32 | 16 to 32 (≈ 27.1 to 54.2 µM) | 16 to 32 (≈ 27.1 to 54.2 µM) | > 32 | 2.8 | > 50 | Active | ΔTm [11]: 13.1 °C; MIC (Escherichia coli [12]): 2 to 4 µg/mL (≈ 3.39 to 6.77 µM); Activity [14]: Active
C#CCCCCCCCCCOc1ccc(-c2nc3ccc(-c4nc5ccc(N6CCN(C)CC6)cc5[nH]4)cc3[nH]2)cc1 | > 32 | > 32 | > 32 | inactive | – | > 32 | 16 (≈ 27.8 µM) | > 32 | 16 (≈ 27.8 µM) | > 32 | > 32 | > 32 | – | > 32 | – | – | – | – | – | Active | IC50 (DU-145): > 10 µM
